These results are taken from ChEMBL document CHEMBL4364290, “Light-controlled inhibition of BRAFV600E kinase” (Eur J Med Chem, 2019).

Broadly, the IC50 is the concentration that gives 50% inhibition.

The source made the active and inactive calls. No cut-off for these calls is given here.

Series [1] can be described thus: Drug isomerization in DMSO-d6 irradiated at 365 nm assessed as cis isomer level at PSS at 2 mg/ml measured after 90 mins under room temperature by 1H and 19F-NMR spectroscopic analysis.
The subject of series [2] is A-375. Put plainly: Dark toxicity against human A375 cells harboring BRAF V600E mutant assessed as reduction in cell viability at 10 uM incubated for 24 hrs using preheated compound at 60 degC for 60 mins by MTS assay. Type of series: cell-based. The settings on record: a-375, 24 h, in the assay text read “30 mins” for “60 mins”. Summed up:
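A375 melanoma cells (BRAF V600E) exposed 24 h to 10 µM compound, thermally adapted or 365 nm-irradiated, versus DMSO control; viability by MTS assay.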

The nature of series [3]: Drug isomerization in bovine plasma assessed as cis-isomer formation at 10 uM irradiated with 365 nm light by LCMS analysis. Type of series: ADME, cell-free, Bos taurus. The settings on record: cattle.
Series [4] is described as follows: Drug isomerization in bovine plasma at 10 uM measured after 20 hrs at 37 degC by LCMS analysis. Type of series: ADME, cell-free, Bos taurus. The settings on record: cattle.
The subject of series [5] is Serine/threonine-protein kinase B-raf (Homo sapiens), P15056 [V600E]. Put plainly: Inhibition of BRAF V600E mutant in human SK-MEL-28 using peptide as substrate using preheated compound at 60 degC for 30 mins measured under dark condition by STK-Pamchip array-based method. Type of series: cell-based. Summed up: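 SK-Mel-28 cell lysates treated with DMSO control or inhibitor, either dark (thermally adapted) or irradiated with 365 nm light; kinase activity profiled on PamGene STK peptide chips.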

Series [6] can be described thus: Drug isomerization in DMSO-d6 irradiated at 365 nm assessed as cis isomer level at PSS at 2 mg/ml measured after 45 mins under room temperature by 1H and 19F-NMR spectroscopic analysis.
Series [7] can be described thus: Stability of the compound in DMSO-D6 at 2 mg/ml by 1H-19F NMR analysis. Type of series: physicochemical. The settings on record: read-out: Stability.
For series [8], the system named is Serine/threonine-protein kinase B-raf (Homo sapiens), P15056 [V600E]. Put plainly: Reversible inhibition of human recombinant N-terminal GST/His6-tagged BRAF V600E mutant (Q417 to H766 residues) expressed in Sf9 insect cells using MEK1 as substrate at 1 uM pre-irradiated with 365 nm light for 45 mins followed by thermal activation at 60 degC for 30 mins and subsequent light irradiation at 365 nm for 45 mins by Western blot analysis. On the technique in general: A western blot detects proteins with antibodies after separation by electrophoresis.
Sequence of Serine/threonine-protein kinase B-raf (Homo sapiens), P15056 [V600E] (P15056 whole entry V600E, the tested form may be a part): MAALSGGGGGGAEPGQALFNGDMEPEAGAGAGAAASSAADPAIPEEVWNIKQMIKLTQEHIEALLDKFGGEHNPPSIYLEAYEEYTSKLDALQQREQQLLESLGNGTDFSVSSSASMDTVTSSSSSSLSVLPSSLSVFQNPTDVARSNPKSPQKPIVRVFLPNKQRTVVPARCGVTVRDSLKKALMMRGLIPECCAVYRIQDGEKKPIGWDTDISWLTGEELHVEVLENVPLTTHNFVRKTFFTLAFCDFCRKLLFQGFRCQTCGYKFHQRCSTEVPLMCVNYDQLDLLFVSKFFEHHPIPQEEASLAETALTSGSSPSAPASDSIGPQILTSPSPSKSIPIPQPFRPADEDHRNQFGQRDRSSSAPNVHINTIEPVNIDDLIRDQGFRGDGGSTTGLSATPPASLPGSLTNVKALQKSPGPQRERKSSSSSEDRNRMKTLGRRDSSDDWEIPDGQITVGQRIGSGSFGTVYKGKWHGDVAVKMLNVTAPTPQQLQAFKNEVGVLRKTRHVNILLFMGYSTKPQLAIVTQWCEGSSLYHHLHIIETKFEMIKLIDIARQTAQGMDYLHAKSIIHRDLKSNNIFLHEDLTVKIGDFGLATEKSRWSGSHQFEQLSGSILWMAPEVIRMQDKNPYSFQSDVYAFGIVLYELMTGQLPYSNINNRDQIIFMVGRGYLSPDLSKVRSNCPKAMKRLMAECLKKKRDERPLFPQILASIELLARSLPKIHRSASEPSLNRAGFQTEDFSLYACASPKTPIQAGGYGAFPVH

In series [9] the target is Serine/threonine-protein kinase B-raf (Homo sapiens, UniProt P15056, V600E). The experiment in a line: Inhibition of human recombinant N-terminal GST/His6-tagged BRAF V600E mutant (Q417 to H766 residues) expressed in Sf9 insect cells using MEK1 as substrate measured after 1 hr using preheated compound at 60 degC for 30 mins by Western blot analysis.
Sequence of Serine/threonine-protein kinase B-raf (P15056 2-766 V600E limits assumed): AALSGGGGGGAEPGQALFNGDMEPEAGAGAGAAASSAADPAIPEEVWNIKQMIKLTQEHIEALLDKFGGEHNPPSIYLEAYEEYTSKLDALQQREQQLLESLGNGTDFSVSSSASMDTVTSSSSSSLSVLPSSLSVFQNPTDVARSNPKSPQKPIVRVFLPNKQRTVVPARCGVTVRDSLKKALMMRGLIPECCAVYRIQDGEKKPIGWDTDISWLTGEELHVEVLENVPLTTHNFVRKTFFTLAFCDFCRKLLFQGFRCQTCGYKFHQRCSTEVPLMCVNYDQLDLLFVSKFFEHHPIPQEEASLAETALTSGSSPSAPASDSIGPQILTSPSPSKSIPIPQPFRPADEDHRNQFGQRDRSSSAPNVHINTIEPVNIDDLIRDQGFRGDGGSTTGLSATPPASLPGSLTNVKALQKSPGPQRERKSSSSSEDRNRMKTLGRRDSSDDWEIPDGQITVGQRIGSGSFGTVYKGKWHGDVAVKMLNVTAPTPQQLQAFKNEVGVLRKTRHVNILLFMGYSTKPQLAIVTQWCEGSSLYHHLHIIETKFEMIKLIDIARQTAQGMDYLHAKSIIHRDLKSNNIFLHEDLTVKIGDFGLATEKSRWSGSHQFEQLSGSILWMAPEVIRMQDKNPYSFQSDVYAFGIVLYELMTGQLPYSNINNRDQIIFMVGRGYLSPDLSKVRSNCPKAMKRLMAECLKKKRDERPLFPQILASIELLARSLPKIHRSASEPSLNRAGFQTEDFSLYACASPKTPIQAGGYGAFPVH
Series [10] in a line: Stability in bovine plasma irradiated with white light at 10 uM by LCMS analysis. The settings on record: cattle. Type of series: ADME, cell-free, Bos taurus.
Series [11] can be described thus: Absorption property of the compound in DMSO assessed as maximum absorption wavelength. It is filed as physicochemical. In a few lines: (§1)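 λmax of the trans isomer recorded in DMSO and in BRAF assay buffer.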
Series [12] in a line: Absorption property of the compound in pH 7.5 tris HCl buffer assessed as maximum absorption wavelength. It is filed as physicochemical. In a few lines:
as §1

Series [13] in a line: Stability of thermally adapted compound in bovine plasma at 10 uM after 1 hr at 37 degC by LCMS analysis. The settings on record: cattle. Type of series: ADME, cell-free, Bos taurus.
Series [14] in a line: Drug isomerization in DMSO-d6 assessed as cis isomer level at PSS at 2 mg/ml irradiated at 365 nm light measured immediately by 1H-NMR spectroscopic analysis.

Turning to `COc1n[nH]c2ncc(NC(=O)c3c(F)ccc(/N=N/c4ccccc4)c3F)cc12`, the Drug metabolism in series [1] was 55%; in [4] it was “Metabolite_Detected”; in series [6] it was 46%; in series [14], 37%. The Activity result is listed as “Non-Toxic” in series [2], 332 nm in series [11] and 328 nm in [12]. For the same compound, the Stability result in series [3], in [10] and in series [13] was “Unstable” in each case. In addition, the inhibition result in series [5] and in [8] was “Active” throughout. Also, in series [7], the remaining at 2 mg/ml was more than 95%. Moreover, the IC50 in series [9] worked out at 1680 nM.
